Experimental data taken from PMC10925177 (bioRxiv, 2024).

Tests used:
[1] = target: T1, G9a (Homo sapiens, UniProt Q96KQ7); test: Western blot of G9a protein levels in cancer cells; assay type: cell-based
T1 sequence (Q96KQ7 1-1210): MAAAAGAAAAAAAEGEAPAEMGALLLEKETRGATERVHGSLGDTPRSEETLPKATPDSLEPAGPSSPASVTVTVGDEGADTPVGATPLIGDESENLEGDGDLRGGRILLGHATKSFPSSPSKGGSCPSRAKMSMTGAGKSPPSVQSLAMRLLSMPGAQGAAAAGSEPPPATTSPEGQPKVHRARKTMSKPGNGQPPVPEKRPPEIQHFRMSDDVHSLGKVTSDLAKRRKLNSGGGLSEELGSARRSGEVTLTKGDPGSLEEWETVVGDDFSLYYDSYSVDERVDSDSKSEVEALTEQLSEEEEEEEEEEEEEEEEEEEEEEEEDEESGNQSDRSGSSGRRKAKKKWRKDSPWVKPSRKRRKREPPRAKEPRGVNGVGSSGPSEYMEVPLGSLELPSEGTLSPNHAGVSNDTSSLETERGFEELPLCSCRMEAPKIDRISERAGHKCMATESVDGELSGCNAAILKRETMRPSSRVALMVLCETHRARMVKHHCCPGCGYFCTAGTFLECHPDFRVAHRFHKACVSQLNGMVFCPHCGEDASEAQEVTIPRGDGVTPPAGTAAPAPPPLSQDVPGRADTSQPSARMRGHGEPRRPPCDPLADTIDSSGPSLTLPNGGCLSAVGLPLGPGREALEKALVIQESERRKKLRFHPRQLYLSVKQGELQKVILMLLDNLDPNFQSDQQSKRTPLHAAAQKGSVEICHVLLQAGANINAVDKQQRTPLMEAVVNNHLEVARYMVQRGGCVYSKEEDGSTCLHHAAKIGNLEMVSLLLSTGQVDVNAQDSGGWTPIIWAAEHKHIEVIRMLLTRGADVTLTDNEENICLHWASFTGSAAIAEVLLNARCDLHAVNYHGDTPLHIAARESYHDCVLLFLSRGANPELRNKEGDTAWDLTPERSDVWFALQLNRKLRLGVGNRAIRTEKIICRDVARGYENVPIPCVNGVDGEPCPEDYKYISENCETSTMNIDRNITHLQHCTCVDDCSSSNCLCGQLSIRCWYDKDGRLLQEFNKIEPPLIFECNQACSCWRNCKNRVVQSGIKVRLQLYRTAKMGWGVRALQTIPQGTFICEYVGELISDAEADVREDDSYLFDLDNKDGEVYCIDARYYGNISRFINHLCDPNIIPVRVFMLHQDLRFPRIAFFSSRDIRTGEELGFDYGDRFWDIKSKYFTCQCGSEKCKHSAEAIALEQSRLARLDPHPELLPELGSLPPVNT
Method in brief: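 Cells (22Rv1, K562, H1299) were treated for 24 h at the indicated concentrations; 22Rv1 time courses were run at 3 μM. Cells were lysed in RIPA with protease inhibitors, and 10–30 μg of protein was resolved by SDS-PAGE and transferred to PVDF. Blots were probed overnight at 4 °C, with vinculin/β-actin as loading controls. Band intensity was normalised to DMSO, with n = 2 independent experiments (mean ± SD).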

[2] = target: T2, GLP (Homo sapiens, UniProt Q9H9B1); test: GLP radioactive methyltransferase assay; assay type: biochemical; conditions: indicated concentrations, duplicate (Figure 4C)
T2 sequence (Q9H9B1 1-1298): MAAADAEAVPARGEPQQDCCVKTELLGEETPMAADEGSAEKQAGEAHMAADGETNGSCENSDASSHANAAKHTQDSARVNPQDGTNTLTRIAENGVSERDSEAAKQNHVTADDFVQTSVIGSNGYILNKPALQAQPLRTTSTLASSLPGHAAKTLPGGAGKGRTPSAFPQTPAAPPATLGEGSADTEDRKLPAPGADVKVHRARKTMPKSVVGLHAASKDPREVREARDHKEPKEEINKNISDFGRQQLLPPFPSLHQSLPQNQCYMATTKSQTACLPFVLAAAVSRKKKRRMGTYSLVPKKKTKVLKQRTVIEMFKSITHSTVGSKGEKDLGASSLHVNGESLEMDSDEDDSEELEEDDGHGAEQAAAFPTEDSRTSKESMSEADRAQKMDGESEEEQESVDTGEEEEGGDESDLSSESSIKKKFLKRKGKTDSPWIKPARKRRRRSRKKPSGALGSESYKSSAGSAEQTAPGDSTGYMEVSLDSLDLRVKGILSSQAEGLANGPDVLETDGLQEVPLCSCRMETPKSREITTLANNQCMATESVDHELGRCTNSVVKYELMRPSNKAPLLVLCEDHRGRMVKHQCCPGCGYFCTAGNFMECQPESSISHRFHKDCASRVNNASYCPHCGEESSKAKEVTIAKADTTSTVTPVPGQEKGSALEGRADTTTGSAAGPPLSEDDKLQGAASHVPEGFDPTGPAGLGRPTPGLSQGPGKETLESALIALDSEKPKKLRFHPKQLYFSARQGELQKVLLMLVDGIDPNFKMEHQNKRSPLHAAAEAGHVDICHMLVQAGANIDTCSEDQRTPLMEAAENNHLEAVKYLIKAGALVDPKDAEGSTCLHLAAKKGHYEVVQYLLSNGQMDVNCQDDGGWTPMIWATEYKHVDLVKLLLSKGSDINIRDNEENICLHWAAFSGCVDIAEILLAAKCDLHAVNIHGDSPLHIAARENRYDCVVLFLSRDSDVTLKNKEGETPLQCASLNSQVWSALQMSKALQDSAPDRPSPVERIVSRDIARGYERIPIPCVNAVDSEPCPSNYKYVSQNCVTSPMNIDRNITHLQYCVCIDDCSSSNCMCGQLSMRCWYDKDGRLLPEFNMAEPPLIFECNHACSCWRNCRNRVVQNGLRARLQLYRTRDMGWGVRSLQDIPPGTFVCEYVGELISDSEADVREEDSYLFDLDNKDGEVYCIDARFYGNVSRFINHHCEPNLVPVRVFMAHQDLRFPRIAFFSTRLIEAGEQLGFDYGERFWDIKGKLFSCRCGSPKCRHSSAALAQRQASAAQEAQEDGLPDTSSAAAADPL
Method in brief: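 Enzyme activity was measured with a radioisotope-based MT HotSpot methyltransferase assay run by a contract laboratory. Test compounds were run at the indicated concentrations, in duplicate. Data are mean ± SD of the two duplicate experiments.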

[3] = target: EZH2 (Homo sapiens, UniProt Q15910); test: Radioactive methyltransferase assay, EZH2; assay type: biochemical; conditions: 10 μM compound
EZH2, sequence (Q15910 whole entry): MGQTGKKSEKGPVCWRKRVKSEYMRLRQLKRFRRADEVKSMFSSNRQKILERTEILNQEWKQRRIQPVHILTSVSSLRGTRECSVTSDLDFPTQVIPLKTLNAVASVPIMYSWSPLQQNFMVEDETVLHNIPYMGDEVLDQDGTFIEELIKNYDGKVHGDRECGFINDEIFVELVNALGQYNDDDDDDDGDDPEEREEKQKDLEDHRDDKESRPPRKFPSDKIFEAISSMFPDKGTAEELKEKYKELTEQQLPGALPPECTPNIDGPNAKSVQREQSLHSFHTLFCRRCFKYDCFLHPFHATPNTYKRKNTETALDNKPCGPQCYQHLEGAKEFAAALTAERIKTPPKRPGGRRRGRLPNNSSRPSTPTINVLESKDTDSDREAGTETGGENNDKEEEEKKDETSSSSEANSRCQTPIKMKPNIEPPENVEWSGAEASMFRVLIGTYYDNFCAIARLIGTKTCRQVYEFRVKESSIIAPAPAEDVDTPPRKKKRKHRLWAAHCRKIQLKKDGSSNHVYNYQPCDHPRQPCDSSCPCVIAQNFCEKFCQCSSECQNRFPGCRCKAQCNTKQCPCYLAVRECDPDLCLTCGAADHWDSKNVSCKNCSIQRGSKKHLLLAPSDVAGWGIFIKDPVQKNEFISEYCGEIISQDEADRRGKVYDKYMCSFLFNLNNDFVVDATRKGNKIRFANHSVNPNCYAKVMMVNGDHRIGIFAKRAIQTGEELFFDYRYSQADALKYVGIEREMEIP
EZH2, sequence (O75530 whole entry partner): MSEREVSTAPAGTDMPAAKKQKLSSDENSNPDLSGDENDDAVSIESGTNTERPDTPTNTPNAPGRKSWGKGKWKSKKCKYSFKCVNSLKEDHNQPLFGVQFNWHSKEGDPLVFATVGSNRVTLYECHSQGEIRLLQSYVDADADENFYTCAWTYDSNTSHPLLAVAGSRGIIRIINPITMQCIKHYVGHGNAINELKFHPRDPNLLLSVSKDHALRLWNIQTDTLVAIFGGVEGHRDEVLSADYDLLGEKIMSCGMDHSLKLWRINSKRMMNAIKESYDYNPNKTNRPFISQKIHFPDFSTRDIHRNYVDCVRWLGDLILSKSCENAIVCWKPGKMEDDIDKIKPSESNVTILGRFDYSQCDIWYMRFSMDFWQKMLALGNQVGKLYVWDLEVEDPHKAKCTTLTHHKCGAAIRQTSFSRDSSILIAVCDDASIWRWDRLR
EZH2, sequence (Q15022 whole entry partner): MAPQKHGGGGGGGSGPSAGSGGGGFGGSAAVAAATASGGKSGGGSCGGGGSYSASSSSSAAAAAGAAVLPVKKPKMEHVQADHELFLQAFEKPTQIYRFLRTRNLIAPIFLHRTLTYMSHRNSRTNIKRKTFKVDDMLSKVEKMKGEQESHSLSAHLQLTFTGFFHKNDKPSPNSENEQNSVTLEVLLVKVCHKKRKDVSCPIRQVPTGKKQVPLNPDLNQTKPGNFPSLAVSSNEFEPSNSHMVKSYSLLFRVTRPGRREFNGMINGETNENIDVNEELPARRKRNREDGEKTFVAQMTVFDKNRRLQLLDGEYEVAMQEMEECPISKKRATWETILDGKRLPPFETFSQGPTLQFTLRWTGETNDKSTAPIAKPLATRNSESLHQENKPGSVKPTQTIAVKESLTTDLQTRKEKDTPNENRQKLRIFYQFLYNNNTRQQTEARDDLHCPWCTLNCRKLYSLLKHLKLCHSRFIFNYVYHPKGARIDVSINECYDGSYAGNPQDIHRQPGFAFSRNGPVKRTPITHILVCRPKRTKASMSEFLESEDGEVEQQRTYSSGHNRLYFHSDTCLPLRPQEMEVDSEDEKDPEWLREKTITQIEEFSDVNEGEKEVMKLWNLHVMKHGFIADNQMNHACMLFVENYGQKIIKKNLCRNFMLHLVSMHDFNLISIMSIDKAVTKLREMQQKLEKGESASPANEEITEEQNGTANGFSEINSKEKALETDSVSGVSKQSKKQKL
EZH2, sequence (Q09028 whole entry partner): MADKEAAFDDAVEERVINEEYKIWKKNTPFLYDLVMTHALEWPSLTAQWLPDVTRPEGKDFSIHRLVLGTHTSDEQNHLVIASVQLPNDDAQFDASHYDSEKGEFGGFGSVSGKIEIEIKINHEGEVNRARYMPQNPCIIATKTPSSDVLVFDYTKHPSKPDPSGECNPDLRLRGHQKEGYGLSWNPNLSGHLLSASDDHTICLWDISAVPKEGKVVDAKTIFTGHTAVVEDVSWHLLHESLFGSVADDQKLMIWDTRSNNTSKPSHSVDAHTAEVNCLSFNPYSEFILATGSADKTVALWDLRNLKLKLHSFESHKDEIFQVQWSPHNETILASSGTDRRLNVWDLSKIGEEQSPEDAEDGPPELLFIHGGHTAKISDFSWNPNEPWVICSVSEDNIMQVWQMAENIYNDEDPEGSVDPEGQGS
EZH2, sequence (Q6ZN18 whole entry partner): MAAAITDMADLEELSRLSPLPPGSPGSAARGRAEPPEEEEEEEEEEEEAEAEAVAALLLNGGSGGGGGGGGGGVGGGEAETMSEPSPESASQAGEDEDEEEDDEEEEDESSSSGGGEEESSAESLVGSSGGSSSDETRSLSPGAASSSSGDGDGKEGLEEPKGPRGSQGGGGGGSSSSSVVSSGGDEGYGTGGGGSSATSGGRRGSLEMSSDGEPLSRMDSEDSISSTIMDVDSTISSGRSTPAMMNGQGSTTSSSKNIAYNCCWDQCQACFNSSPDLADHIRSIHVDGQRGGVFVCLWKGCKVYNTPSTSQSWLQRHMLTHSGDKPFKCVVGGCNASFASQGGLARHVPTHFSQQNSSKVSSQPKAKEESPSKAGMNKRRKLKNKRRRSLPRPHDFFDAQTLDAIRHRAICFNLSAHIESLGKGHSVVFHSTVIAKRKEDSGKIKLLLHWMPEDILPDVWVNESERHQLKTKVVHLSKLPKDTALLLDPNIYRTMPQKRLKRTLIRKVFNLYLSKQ

COc1cc2c(NC3CCN(CCCC(=O)NCCCCCCCCCCCC(=O)N[C@H](C(=O)N4C[C@H](O)C[C@H]4C(=O)NCc4ccc(-c5scnc5C)cc4)C(C)(C)C)CC3)nc(N3CCC(F)(F)CC3)nc2cc1OCCCN1CCCC1 [Compound 10, (2S,4R)-1-((S)-2-(12-(4-(4-((2-(4,4-difluoropiperidin-1-yl)-6-methoxy-7-(3-(pyrrolidin-1-yl)propoxy)quinazolin-4-yl)amino)piperidin-1-yl)butanamido)dodecanamido)-3,3-dimethylbutanoyl)-4-hydroxy-N-(4-(4-methylthiazol-5-yl)benzyl)pyrrolidine-2-carboxamide]
G9a degradation, in words ([1]; 22Rv1 cells, 1 μM, 24 h, WB (Figure 3A)): potently induced degradation
duration of G9a degradation effect ([1]; 22Rv1 cells, 3 μM): up to 48 h
time at which G9a degradation was first observed ([1]; 22Rv1 cells, 3 μM): 4 h
time to complete G9a degradation ([1]; 22Rv1 cells, 3 μM): around 24 h
G9a degradation, in words ([1]; H1299 cells, 3 μM, 24 h, WB): degraded
G9a degradation, in words ([1]; K562 cells, 3 μM, 24 h, WB): induced G9a and GLP degradation
DC50 ([1]; read-out: half-maximal degradation concentration (DC50) for G9a, 22Rv1 cells, 24 h, WB): 0.274 ± 0.002 µM
inhibition of GLP enzymatic activity [2]: similarly inhibited
inhibition of EZH2 [3]: moderately inhibited
